Converted amounts (≈) assume the structure as drawn. Values belong to the compound of their own block, whether it stands above or below them.
How the values were obtained:
[1] = target: Signal peptidase I (Escherichia coli K-12) (UniProt P00803); assay: Inhibition of full length Escherichia coli His6-tagged LepB expressed in Escherichia coli C43(DE3) at 100 uM using dabcyl-VEVGGTATAGAFSRPGLE-(EDANS) as substrate preincubated for 10 mins followed by substrate addition measured for 2 hrs by FRET assay relative to control
Outline: (§1)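 Enzyme came from the membrane fraction, extracted with 1% reduced Triton X-100 and purified by metal-chelation chromatography in 0.5% detergent. FRET pair was dabcyl acceptor and EDANS donor. EcLepB (final about 50 nM) was pre-incubated with compound 10 min at 22 °C. Reaction was then run with 8 µM substrate, following the linear fluorescence increase at 22 °C for 2 h.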

[2] = target: Signal peptidase I (Escherichia coli K-12, UniProt P00803); assay: Inhibition of full length Escherichia coli His6-tagged LepB expressed in Escherichia coli C43(DE3) using dabcyl-VEVGGTATAGAFSRPGLE-(EDANS) as substrate preincubated for 10 mins followed by substrate addition measured for 2 hrs by FRET assay
Outline: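 Enzyme extracted from the membrane fraction with 1% reduced Triton X-100 and purified by metal-chelation chromatography in 0.5% detergent. Enzyme (final ~50 nM) was pre-incubated with compound for 10 min at 22 °C. The linear rise in EDANS donor fluorescence (dabcyl acceptor) was then followed at 22 °C for 2 h. IC50 came from non-linear regression of sigmoidal rate-versus-concentration curves.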

[3] = target: Signal peptidase I (Escherichia coli K-12) (UniProt P00803); assay: Inhibition of full length Escherichia coli His6-tagged LepB expressed in Escherichia coli C43(DE3) assessed as residual activity at 2.5 uM using dabcyl-VEVGGTATAGAFSRPGLE-(EDANS) as substrate preincubated for 10 mins followed by substrate addition measured for 2 hrs by FRET assay relative to control; outline: as §1
[4] = target: Signal peptidase I (Escherichia coli K-12) (UniProt P00803); assay: Inhibition of full length Escherichia coli His6-tagged LepB expressed in Escherichia coli C43(DE3) assessed as residual activity at 5 uM using dabcyl-VEVGGTATAGAFSRPGLE-(EDANS) as substrate preincubated for 10 mins followed by substrate addition measured for 2 hrs by FRET assay relative to control; outline: as §1
[5] = target: Signal peptidase I (Escherichia coli K-12) (UniProt P00803); assay: (§2) Inhibition of full length Escherichia coli His6-tagged LepB expressed in Escherichia coli C43(DE3) assessed as residual activity at 10 uM using dabcyl-VEVGGTATAGAFSRPGLE-(EDANS) as substrate preincubated for 10 mins followed by substrate addition measured for 2 hrs by FRET assay relative to control; outline: as §1
[6] = target: Signal peptidase I (Escherichia coli K-12) (UniProt P00803); assay: as §2, with “at 1.25” for “at 10”; outline: as §1
[7] = target: Signal peptidase I (Escherichia coli K-12) (UniProt P00803); assay: as §2, with “at 0.625” for “at 10”; outline: as §1
[8] = target: Signal peptidase I (Escherichia coli K-12) (UniProt P00803); assay: as §2, with “at 0.313” for “at 10”; outline: as §1
[9] = target: Signal peptidase I (Escherichia coli K-12) (UniProt P00803); assay: as §2, with “at 0.156” for “at 10”; outline: as §1
[10] = target: Signal peptidase I (Escherichia coli K-12) (UniProt P00803); assay: as §2, with “at 0.078” for “at 10”; outline: as §1
[11] = target: Signal peptidase I (Escherichia coli K-12) (UniProt P00803); assay: as §2, with “at 0.039” for “at 10”; outline: as §1
[12] = target: Signal peptidase I (Escherichia coli K-12) (UniProt P00803); assay: as §2, with “at 0.02” for “at 10”; outline: as §1
[13] = target: Signal peptidase I (Escherichia coli K-12) (UniProt P00803); assay: as §2, with “at 0.01” for “at 10”; outline: as §1
[14] = test system: Escherichia coli; assay: Antibacterial activity against wild type Escherichia coli ATCC 25922 after 16 to 20 hrs by broth microdilution assay; assay type: functional
Outline: (§3)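 MIC by broth microdilution in cation-adjusted Mueller-Hinton II medium, following EUCAST and CLSI guidelines; panel of Gram-negative strains plus S. aureus ATCC 29213.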

[15] = test system: Escherichia coli; assay: Antibacterial activity against Escherichia coli CH3130 harboring tolC deletion mutant after 16 to 20 hrs by broth microdilution assay; assay type: functional
Outline: (§4)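 Broth microdilution MIC in cation-adjusted Mueller-Hinton II medium, following EUCAST and CLSI guidelines; tested on a panel of Gram-negative strains plus S. aureus ATCC 29213 (wild-type).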

[16] = test system: Escherichia coli; assay: Antibacterial activity against Escherichia coli D22 harboring lpxC mutant after 16 to 20 hrs by broth microdilution assay; assay type: functional; outline: as §4
[17] = test system: Pseudomonas aeruginosa; assay: Antibacterial activity against wild type Pseudomonas aeruginosa PAO1 after 16 to 20 hrs by broth microdilution assay; assay type: functional; outline: as §3
[18] = test system: Pseudomonas aeruginosa; assay: Antibacterial activity against wild type Pseudomonas aeruginosa PAO750 harboring efflux defective mutant after 16 to 20 hrs by broth microdilution assay; assay type: functional; outline: as §4
[19] = test system: Klebsiella pneumoniae; assay: Antibacterial activity against wild type Klebsiella pneumoniae […] after 16 to 20 hrs by broth microdilution assay; assay type: functional; outline: as §3
[20] = test system: Staphylococcus aureus; assay: Antibacterial activity against wild type Staphylococcus aureus ATCC 29213 after 16 to 20 hrs by broth microdilution assay; assay type: functional; outline: as §3
[21] = test system: Acinetobacter baumannii; assay: Antibacterial activity against wild type Acinetobacter baumannii ATCC 19606 after 16 to 20 hrs by broth microdilution assay; assay type: functional; outline: as §3
[22] = Cytotoxicity against human HepG2 cells assessed as reduction in cell viability after 72 hrs by fluorescein diacetate dye based fluorometric microculture assay; assay type: toxicity
Outline: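 FMCA on HepG2 cells read at 72 h. Survival index (%) is fluorescence in test wells as percent of control cultures, with blank values subtracted. IC50 was obtained by non-linear regression of log concentration-effect curves.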

[23] = Hemolytic activity against human RBC at 100 uM after 45 mins by spectrophotometric method relative to control; assay type: ADME, cell-based, Erythrocyte; settings: red blood cells (RBC), read-out: Activity
Outline: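 Hemolysis was tested using red blood cells from heparinized human blood.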

[24] = target: Signal peptidase I (Escherichia coli K-12) (UniProt P00803); assay: as §2, with “at 0.002” for “at 10”; outline: as §1
[25] = target: Signal peptidase I (Escherichia coli K-12) (UniProt P00803); assay: as §2, with “at 0.005” for “at 10”; outline: as §1
[26] = target: Signal peptidase I (Escherichia coli K-12) (UniProt P00803); assay: as §2, with “at 0.001” for “at 10”; outline: as §1
[27] = target: Signal peptidase I (Escherichia coli K-12) (UniProt P00803); assay: as §2, with “at 0.0005” for “at 10”; outline: as §1

Signal peptidase I (Escherichia coli K-12), sequence (P00803 whole entry): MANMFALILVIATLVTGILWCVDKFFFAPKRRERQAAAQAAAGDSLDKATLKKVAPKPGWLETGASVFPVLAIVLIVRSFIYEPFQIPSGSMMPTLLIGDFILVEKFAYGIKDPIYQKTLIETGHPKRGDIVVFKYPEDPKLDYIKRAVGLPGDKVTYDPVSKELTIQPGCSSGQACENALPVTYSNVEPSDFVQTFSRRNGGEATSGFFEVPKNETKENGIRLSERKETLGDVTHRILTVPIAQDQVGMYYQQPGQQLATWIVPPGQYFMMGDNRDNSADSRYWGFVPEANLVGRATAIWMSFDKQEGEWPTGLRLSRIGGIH
Signal peptidase I, sequence (P00803 whole entry): as above

SMILES: CC(=O)N[C@@H](C)C(=O)C(=O)NCc1cccc2ccccc12
inhibition [1]: 31%

SMILES: CCCCCCc1ccc(-c2ccc(C(=O)N3CCC[C@H]3C(=O)N[C@H](C(=O)N[C@@H](C)C(=O)N[C@@H](CC(N)=O)C(=O)N[C@@H](C)B(O)O)[C@H](C)O)cc2)cc1
IC50 [2]: 230 nM
Activity [3]: 7.49%
Activity [4]: 4.71%
inhibition [1]: > 50%
Activity [5]: 7.23%
Activity [6]: 16.8%
Activity [7]: 33.5%
Activity [8]: 38.4%
Activity [9]: 62.6%
Activity [10]: 95.5%
Activity [11]: 97%
Activity [12]: 97.9%
Activity [13]: 97.1%
MIC [14]: > 64 µg/mL
MIC [15]: > 64 µg/mL
MIC [16]: > 64 µg/mL
MIC [17]: > 64 µg/mL
MIC [18]: > 64 µg/mL
MIC [19]: > 64 µg/mL
MIC [20]: 4 µg/mL (≈ 5.43 µM)
MIC [21]: > 64 µg/mL
IC50 at 72 h [22]: > 64000 nM
hemolysis at 0.75 h, 100 µM [23]: 1.1%

SMILES: CC(=O)N1CCC[C@H]1C(=O)N[C@H](C(=O)N[C@@H](C)C(=O)N[C@@H](CC(N)=O)C(=O)N[C@@H](C)C(=O)C(=O)NC(C)(C)C)[C@H](C)O
inhibition [1]: 22.5%

SMILES: CCCCCCc1ccc(-c2ccc(C(=O)N3CCC[C@H]3C(=O)N[C@H](C(=O)N[C@@H](C)C(=O)N[C@@H](CC(N)=O)C(=O)N[C@@H](C)B3O[C@@H]4C[C@@H]5C[C@@H](C5(C)C)[C@]4(C)O3)[C@H](C)O)cc2)cc1
IC50 [2]: 12 nM
Activity [3]: 7.64%
Activity [4]: 11.2%
inhibition [1]: > 50%
Activity [24]: 92.8%
Activity [25]: 82.2%
Activity [6]: 11.4%
Activity [7]: 16%
Activity [8]: 17.4%
Activity [9]: 16.9%
Activity [10]: 11.5%
Activity [11]: 16.8%
Activity [12]: 51.2%
Activity [13]: 57%
Activity [26]: 94.4%
Activity [27]: 100%
MIC [14]: > 64 µg/mL
MIC [15]: 64 µg/mL (≈ 73.5 µM)
MIC [16]: 16 µg/mL (≈ 18.4 µM)
MIC [17]: > 64 µg/mL
MIC [18]: > 64 µg/mL
MIC [19]: > 64 µg/mL
MIC [20]: 4 µg/mL (≈ 4.59 µM)
MIC [21]: > 64 µg/mL
IC50 at 72 h [22]: 4700 nM
hemolysis at 0.75 h, 100 µM [23]: 1.1%

Continued, values first:

inhibition [1]: 38%
SMILES: CCCCCCCCCC(=O)N1CCC[C@H]1C(=O)N[C@H](C(=O)N[C@@H](C)C(=O)N[C@@H](CC(N)=O)C(=O)N[C@@H](C)C(=O)O)[C@H](C)O

inhibition [1]: 31.5%
SMILES: CCCCCCCCCC(=O)N1CCC[C@H]1C(=O)N[C@H](C(=O)N[C@@H](C)C(=O)N[C@@H](CC(N)=O)C(=O)N[C@@H](C)C(=O)C(=O)NC(C)(C)C)[C@H](C)O

inhibition [1]: 14.4%
SMILES: CCCCCCCCCC(=O)N1CCC[C@H]1C(=O)N[C@H](C(=O)N[C@@H](C)C(=O)N[C@@H](CC(N)=O)C(=O)N[C@@H](C)C(=O)C(=O)NCc1cccc2ccccc12)[C@H](C)O

inhibition [1]: 31.3%
SMILES: CCCCCCCCCC(=O)N1CCC[C@H]1C(=O)N[C@H](C(=O)N[C@@H](C)C(=O)N[C@@H](CC(N)=O)C(=O)N[C@@H](C)C(=O)N1CCC[C@H]1C(=O)NC)[C@H](C)O

Reference: ChEMBL document CHEMBL3877308, “Design, synthesis and in vitro biological evaluation of oligopeptides targeting E. coli type I signal peptidase (LepB)” (Bioorg Med Chem, 2017)
